Experimental data from PMC4883002 (Environmental science & technology, 2016).
Where a name gives a salt, the structure may show the parent alone.

Experiments:
[1] = molecular target: human serum albumin (HSA) Site I (Homo sapiens, UniProt P02768); experiment: Displacement of the Site I-selective fluorescent probe DNSA from HSA; assay type: binding; conditions: for Site I binding (DNSA displacement), result in words: 10 µM HSA, 20 µM DNSA, pH 7.4, 25°C, numeric EC50 values only in Figures 4-6; for fluorescence of the site I probe, DNSA: at higher concentrations of ligand
Procedure, shortened: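 Fatty acid- and globulin-free HSA in 0.1 M potassium phosphate, pH 7.4, with DNSA probe and increasing ligand concentrations (DMSO stocks; final DMSO <0.8% v/v; DMSO-only controls). Fluorescence read after 5 min at 25°C, ex 350/em 460 nm. Triplicates, each averaging six readings, as % of control.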

HSA [2] = conditions: cited from earlier work
HSA [3] = conditions: cited from earlier work; remark: listed apart in the source
human serum albumin = conditions: HSA binding, previously published; cited from earlier work

Sequence of human serum albumin (HSA) Site I (P02768 25-609): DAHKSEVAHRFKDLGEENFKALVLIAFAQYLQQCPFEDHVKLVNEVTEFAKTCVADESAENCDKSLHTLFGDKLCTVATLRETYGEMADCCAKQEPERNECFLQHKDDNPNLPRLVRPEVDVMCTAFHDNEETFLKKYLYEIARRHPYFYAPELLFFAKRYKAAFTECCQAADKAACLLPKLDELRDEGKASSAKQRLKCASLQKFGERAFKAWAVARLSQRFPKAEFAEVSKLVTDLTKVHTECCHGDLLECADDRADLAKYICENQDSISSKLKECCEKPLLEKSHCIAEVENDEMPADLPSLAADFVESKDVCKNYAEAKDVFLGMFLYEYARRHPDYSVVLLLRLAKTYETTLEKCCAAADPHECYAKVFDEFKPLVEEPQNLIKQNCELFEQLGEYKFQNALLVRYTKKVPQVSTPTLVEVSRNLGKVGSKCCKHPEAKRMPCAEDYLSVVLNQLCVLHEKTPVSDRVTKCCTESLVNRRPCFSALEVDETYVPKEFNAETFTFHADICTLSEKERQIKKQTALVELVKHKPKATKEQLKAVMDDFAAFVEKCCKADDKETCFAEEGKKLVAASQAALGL

Row | SMILES | Site I binding (DNSA displacement), result in words [1] | binding to Site II (HSA [2]) | binding to Sudlow Site I (HSA [2]) | other results
1 | Oc1ccc(-c2ccc(Cl)cc2)cc1 [4’-OH-PCB 3] | significant binding | – | – | –
2 | Oc1ccc(-c2cc(Cl)ccc2Cl)cc1 [4’-OH-PCB 9] | no significant binding | – | – | –
3 | O=S(=O)(O)Oc1ccc(-c2ccc(Cl)cc2)cc1 [4’-PCB 3 sulfate] | significant binding | – | – | –
4 | O=S(=O)(O)Oc1ccc(-c2ccc(Cl)c(Cl)c2)cc1 [4’-PCB 12 sulfate] | no significant binding | – | – | –
5 | O=S(=O)(O)Oc1ccc(-c2ccc(Cl)c(Cl)c2)c(Cl)c1 [4’-PCB 33 sulfate] | – | – | – | fluorescence of the site I probe, DNSA [1]: increased
6 | O=S(=O)(O)Oc1ccc(-c2ccc(Cl)c(Cl)c2)cc1Cl [4’-PCB 35 sulfate] | lack of interaction | – | – | fluorescence of the site I probe, DNSA [1]: increased
7 | Clc1ccc(-c2cc(Cl)c(Cl)cc2Cl)cc1Cl [PCB 118] | – | no binding | bound with high affinity | –
8 | Clc1cc(Cl)c(-c2cc(Cl)c(Cl)cc2Cl)cc1Cl [PCB 153] | – | no binding | bound with high affinity | HSA binding site (HSA [3]): bound to a single site of HSA, Sudlow Site II
9 | Clc1ccc(-c2cc(Cl)c(Cl)c(Cl)c2)cc1Cl [compound 126] | – | no binding | bound with high affinity | –
10 | O=C(O)c1ccccc1Nc1cccc(C(F)(F)F)c1 [flufenamic acid] | – | – | – | Ka (human serum albumin): 156000 M⁻¹
